Consider three compounds from ChEMBL document CHEMBL4414639, “Synthesis, Pharmacological Characterization, and Structure-Activity Relationships of Noncanonical Selective Agonists for α7 nAChRs” (J Med Chem, 2019).

The source made the active and inactive calls. The calls are words filed in the database; no cut-off is given here.

The species entered for assay [1] is Mus musculus. As to the kind of experiment: Inhibition of mouse alpha1beta1epsilondelta nAChR expressed in Xenopus laevis oocytes assessed as increase in channel currents at 30 uM at -60 mV holding potential by two electrode voltage clamp assay. Type of assay: cell-based. On the technique in general: In two-electrode clamp one electrode senses voltage and the other passes current.

In assay [2] the target is T1, Neuronal acetylcholine receptor; alpha4/beta2 (Homo sapiens) (UniProt P17787+P43681). As to the kind of experiment: Agonist activity at human (alpha4)3 (beta2)2 nAChR expressed in Xenopus laevis oocytes assessed as increase in channel currents at 30 uM at -60 mV holding potential by two electrode voltage clamp assay. It counts as cell-based. In short, it runs like this: (§1)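 Two-electrode voltage clamp on oocytes at -60 mV in Ringer's (115 mM NaCl, 2.5 mM KCl, 1.8 mM CaCl2, 10 mM HEPES, 1 µM atropine, pH 7.2), 4 mL/min flow. Test compound applied 6 s, then 271 s washout. Normalized to mean of two ACh precontrols: 30 µM for α1β1εδ, 100 µM for α3β4, 100 µM for LS α4β2, 10 µM for HS α4β2.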

The target in assay [3] is T2, Neuronal acetylcholine receptor; alpha3/beta4 (Homo sapiens) (UniProt P30926+P32297). As to the kind of experiment: Agonist activity at human alpha3beta4 nAChR expressed in Xenopus laevis oocytes assessed as increase in channel currents at 30 uM at -60 mV holding potential by two electrode voltage clamp assay. Type of assay: cell-based. In a few lines:
as §1

For assay [4], the target named is T1, Neuronal acetylcholine receptor; alpha4/beta2 (Homo sapiens). As to the kind of experiment: Inhibition of human (alpha4)2 (beta2)3 nAChR expressed in Xenopus laevis oocytes assessed as increase in channel currents at 30 uM at -60 mV holding potential by two electrode voltage clamp assay. It counts as cell-based.
For assay [5] the target is unchanged. As to the kind of experiment: Agonist activity at human (alpha4)2 (beta2)3 nAChR expressed in Xenopus laevis oocytes assessed as increase in channel currents at 30 uM at -60 mV holding potential by two electrode voltage clamp assay. It counts as cell-based. In a few lines: as §1
Assay [6] deals with T3, Neuronal acetylcholine receptor subunit alpha-7 (Homo sapiens, UniProt P36544). As to the kind of experiment: Agonist activity at human alpha7 nAChR expressed in Xenopus laevis oocytes assessed as increase in channel currents at -60 mV holding potential by two electrode voltage clamp assay relative Ach. Type of assay: cell-based. In short, it runs like this:
(§2)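 Oocytes expressing human α7 nAChR (with human RIC-3 cDNA available), clamped at -60 mV in Ringer's pH 7.2 with 1 µM atropine, 2 mL/min flow. Drug applied 12 s, 211 s washout. Responses normalized to mean of two 60 µM ACh precontrol responses per oocyte. Data from six cells. Concentration-response data fit to the Hill equation. Sequence included 30 µM test compound, then 60 µM ACh, then 10 µM PNU-120596.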

In assay [7] the target is T3, Neuronal acetylcholine receptor subunit alpha-7. As to the kind of experiment: Inhibition of human alpha7 nAChR expressed in Xenopus laevis oocytes assessed as decrease in ACh-induced channel currents at -60 mV holding potential by two electrode voltage clamp assay. Type of assay: cell-based. In short, it runs like this: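 Human α7 nAChR in oocytes under two-electrode voltage clamp at -60 mV, Ringer's pH 7.2, 2 mL/min. Test compound applied 12 s with 211 s washout, then 60 µM ACh applied. ACh response normalized to the mean of two ACh precontrols per oocyte. Inhibition concentration-response curves from six cells, Hill equation fit.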

For assay [8], the species on record is Mus musculus. As to the kind of experiment: Agonist activity at mouse alpha1beta1epsilondelta nAChR expressed in Xenopus laevis oocytes assessed as increase in channel currents at 30 uM at -60 mV holding potential by two electrode voltage clamp assay. It counts as cell-based. In short, it runs like this:
as §1

Assay [9] deals with T3, Neuronal acetylcholine receptor subunit alpha-7. As to the kind of experiment: Agonist activity at alpha7 nAChR (unknown origin) transfected in HEK cells assessed as increase in intracellular calcium release incubated for 30 mins by FRET assay. Type of assay: cell-based. In short, it runs like this: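 Stable HEK cell line expressing α7 nAChR with TN-XXL FRET calcium biosensor (CNiFER), in DMEM with 10% FBS at 37 °C, 6% CO2. Cells preincubated 30 min at 37 °C in aCSF with PNU-120596 (10 µM final). FRET ratio (527/485 nm, 436 nm excitation) read at 37 °C over 120 s, agonist injected at 30 s, triplicate wells. EC50 from variable-slope sigmoidal fit of mean peak ratios, normalized to 316 µM response.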

Assay [10] deals with T1, Neuronal acetylcholine receptor; alpha4/beta2 (Homo sapiens). As to the kind of experiment: Inhibition of human (alpha4)3 (beta2)2 nAChR expressed in Xenopus laevis oocytes assessed as increase in channel currents at 30 uM at -60 mV holding potential by two electrode voltage clamp assay. It counts as cell-based.
The target of assay [11] is T3, Neuronal acetylcholine receptor subunit alpha-7. As to the kind of experiment: Agonist activity at human alpha7 nAChR expressed in Xenopus laevis oocytes assessed as increase in channel currents at 30 uM at -60 mV holding potential by two electrode voltage clamp assay. It counts as cell-based. In short, it runs like this:
as §2

The target in assay [12] is T1, Neuronal acetylcholine receptor; alpha4/beta2 (Homo sapiens). As to the kind of experiment: Antagonist activity at alpha4beta2 nAChR (unknown origin) transfected in HEK cells assessed as decrease in epibatidine-induced intracellular calcium release incubated for 30 mins by FRET assay.
Assay [13] deals with T4, 5-hydroxytryptamine receptor 3A (Homo sapiens) (UniProt P46098).
T4 sequence (whole entry): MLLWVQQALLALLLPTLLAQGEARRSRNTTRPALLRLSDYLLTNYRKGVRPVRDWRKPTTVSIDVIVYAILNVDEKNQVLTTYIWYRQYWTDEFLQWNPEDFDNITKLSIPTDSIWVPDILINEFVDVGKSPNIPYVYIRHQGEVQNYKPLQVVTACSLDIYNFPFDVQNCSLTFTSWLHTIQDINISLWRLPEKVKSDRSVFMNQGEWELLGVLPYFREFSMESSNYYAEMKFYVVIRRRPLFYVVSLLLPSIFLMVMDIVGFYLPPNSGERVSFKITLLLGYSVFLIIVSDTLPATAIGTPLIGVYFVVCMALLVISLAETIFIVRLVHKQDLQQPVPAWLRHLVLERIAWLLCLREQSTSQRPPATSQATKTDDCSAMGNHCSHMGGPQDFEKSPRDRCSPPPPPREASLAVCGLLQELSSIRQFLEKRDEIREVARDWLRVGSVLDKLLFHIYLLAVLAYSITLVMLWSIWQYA
As to the kind of experiment: Antagonist activity at 5HT3A (unknown origin) transfected in HEK cells assessed as decrease in agonist-induced intracellular calcium release incubated for 30 mins by FRET assay. Type of assay: cell-based. In short, it runs like this:
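CNiFER HEK cell monolayers stably expressing the receptor. Test compound at three concentrations in aCSF, preincubated 30 min at 37 °C, 6% CO2, before agonist addition: epibatidine for α4β2, 5-HT for 5-HT3A. TN-XXL FRET ratio (527/485 nm) read over 120 s at 37 °C, agonist injected at 30 s, triplicate wells. Agonist EC50 shifts fitted. KA computed as [A]/(DR−1) (competitive) or [A]/(Δmax/Δ−1) (noncompetitive). At least three independent experiments. α4β2 stoichiometry not distinguished.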
(In general: Calcium flux is commonly read through the fluorescence of an indicator in the cells.)

Assay [14] deals with T3, Neuronal acetylcholine receptor subunit alpha-7. As to the kind of experiment: Agonist activity at human alpha7 nAChR expressed in Xenopus laevis oocytes assessed as increase in channel currents at 30 uM at -60 mV holding potential followed washout for 211 sec and then 60 uM of Ach was applied by two electrode voltage clamp assay.
In assay [15] the target is T2, Neuronal acetylcholine receptor; alpha3/beta4 (Homo sapiens). As to the kind of experiment: Inhibition of human alpha3beta4 nAChR expressed in Xenopus laevis oocytes assessed as increase in channel currents at 30 uM at -60 mV holding potential by two electrode voltage clamp assay. Type of assay: cell-based.

T3 sequence (P36544 whole entry): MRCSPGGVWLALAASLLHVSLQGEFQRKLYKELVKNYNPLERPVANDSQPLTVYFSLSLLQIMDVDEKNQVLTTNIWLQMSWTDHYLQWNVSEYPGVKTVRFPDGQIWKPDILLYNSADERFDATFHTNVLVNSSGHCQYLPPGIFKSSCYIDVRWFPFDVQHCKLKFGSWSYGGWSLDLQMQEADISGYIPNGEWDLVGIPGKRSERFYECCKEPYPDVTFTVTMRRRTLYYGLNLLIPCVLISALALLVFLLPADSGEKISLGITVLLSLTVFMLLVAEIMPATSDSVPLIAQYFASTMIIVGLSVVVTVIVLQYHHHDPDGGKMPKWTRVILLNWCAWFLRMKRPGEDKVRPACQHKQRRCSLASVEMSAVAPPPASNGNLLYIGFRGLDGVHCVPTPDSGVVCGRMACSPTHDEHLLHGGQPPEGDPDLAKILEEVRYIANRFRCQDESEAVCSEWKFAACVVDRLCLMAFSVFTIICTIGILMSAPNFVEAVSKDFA

A word on the EC50: it is the concentration that produces a half-maximal response. The term IC50 denotes the concentration that gives 50% inhibition. Take `COc1ccccc1-c1cc(N(Cc2ccccn2)Cc2ccccn2)nc(N)n1`: in [1], the “inhibition activity (active/inactive)” value was “Active”. In addition, the outcome in assay [2], in assay [3], in [5], in [8] and in assay [14] was inactive. The inhibition entry in assay [4] and in assay [10] was “inactive” each time. For the same compound, the EC50 in assay [6] came to 350 nM; in assay [9] it was 70 nM. Moreover, in assay [6], the Imax came to 0.98. Further, the IC50 in [7] turned out to be 370 nM. In assay [11], the result was Active. The Ka in [12] is 6.3 µM; in assay [13] it was more than 10 µM. Besides, the inhibition entry in assay [15] was “Active”.

Take `COc1ccc(-c2cc(N(Cc3ccccn3)Cc3ccccn3)nc(N)n2)c(OC)c1`: in assay [9], the EC50 was 70 nM. The Ka in [12] is 2.5 µM; in [13], more than 10 µM.

For `Nc1nc(-c2ccsc2)cc(N(Cc2ccccn2)Cc2ccccn2)n1`, the EC50 in assay [9] turned out to be 500 nM. The Ka in assay [12] and in assay [13] was more than 10 µM in each case.
